# In the library only some 5.5% were active in any assay of this set; here they are far more common.
# PLAP act: activators of human placental alkaline phosphatase. P05187. purified PLAP enzyme, luminescent substrate read-out; hits give high values. activation fold at 20 µM. hit rate 1.2% among 96,000. AID 696; in the data active = activation fold above about 2
# Target sequence (P05187 whole entry, looked up): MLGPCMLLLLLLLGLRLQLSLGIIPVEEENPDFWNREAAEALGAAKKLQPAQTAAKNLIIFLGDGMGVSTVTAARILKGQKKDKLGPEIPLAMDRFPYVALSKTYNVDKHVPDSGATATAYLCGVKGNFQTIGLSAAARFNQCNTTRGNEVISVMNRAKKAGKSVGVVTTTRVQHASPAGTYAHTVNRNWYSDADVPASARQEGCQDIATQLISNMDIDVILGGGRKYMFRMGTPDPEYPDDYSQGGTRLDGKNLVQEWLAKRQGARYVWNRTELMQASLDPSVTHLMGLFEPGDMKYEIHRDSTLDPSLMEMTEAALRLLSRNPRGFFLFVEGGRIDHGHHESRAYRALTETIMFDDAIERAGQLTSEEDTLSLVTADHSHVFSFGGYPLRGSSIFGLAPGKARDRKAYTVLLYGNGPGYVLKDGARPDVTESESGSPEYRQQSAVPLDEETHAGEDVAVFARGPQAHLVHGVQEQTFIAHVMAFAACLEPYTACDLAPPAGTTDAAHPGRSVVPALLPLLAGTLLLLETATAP
# Ecoli WT expand: blocks growth of wild type E. coli BW25113; OD600 absorbance; growth inhibition, % at 100 µM; hit rate 0.15% among 98,000;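 active = growth inhibition above about 50% at one test dose, limit read from the data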;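 also: growth measured after 20 h incubation at 37 °C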
# PostGolgi yeast: growth inhibition of a yeast mutant, post-Golgi transport screen | post-Golgi transport phenotypic cell assay | inhibition, % at 10 µM | hit rate 0.9% among 98,000;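 also: yeast cells grown in 1536-well plates; yeast grown about 18 h at 30C before absorbance read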
# HePTP inhibitor: blocks human HePTP tyrosine phosphatase; P35236; recombinant HePTP phosphatase activity, OD absorbance; inhibition, % at 20 µM; hit rate 0.64% among 110,000; AID 521; in the data active = inhibition above about 50%;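 also: plate controls were vehicle for no effect and reference inhibitor for full effect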
# PostGolgi ctrl: yeast control strain growth, post-Golgi counter-screen; efflux-deficient yeast background strain, growth absorbance A615, 16 h; inhibition, % at 10 µM; hit rate 5% among 98,000; AID 738
# tolC growth inh: growth inhibitors of E. coli BW25113 tolC mutant | OD615 | growth inhibition, % at 10 µM (by protocol) | hit rate 2.2% among 65,000;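 active = growth inhibition at or above a cutoff equal to the mean over every tested compound plus 3 SD, cut at about 60% in these data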;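 also: growth measured after 20 h incubation at 37 °C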
#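 Doses: one dose of 10 µM final / Material: E. coli BW25113 ΔtolC::kan, tolC deletion mutant strain / Buffer or medium: LB with kanamycin 50 µg/mL / Evaluation: percent growth inhibition / Detection: optical density read at 615 nm / Incubation: 37 °C, 20 h exposure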
# * hit, by the source's call; / = no result given. Rule as the data show it, unless noted: active = inhibition above about 30%; inactive = the rest.
SMILES,PLAP act,Ecoli WT expand,PostGolgi yeast,HePTP inhibitor,PostGolgi ctrl,tolC growth inh
Cc1ccc(C(=O)NC(=S)NCCCN2CCOCC2)cc1,/,/,/,103.4*,/,/
CCCCOc1ccc(S(=O)(=O)N2CCN(C)CC2)cc1,/,/,/,11.2,/,/
CC(=O)Nc1ccc(NC(=O)CN(c2ccc(F)cc2)S(=O)(=O)c2ccc3c(c2)OCCO3)cc1,0.9,-6.0,3.5,/,10.3,/
COc1ccccc1C1NC(=O)NC(C)=C1C(=O)OC1CCCCCCC1 (stereo unspecified),/,/,/,-5.2,/,/
O=S(=O)(Nc1cccc(CCc2ccccn2)c1)c1ccc2ccccc2c1,1,-17.0,6.0,/,31.6*,/
S=C(NNc1nc2ccccc2s1)NC1CCCCC1,/,/,/,6.5,/,/
CCCCOc1ccc(S(=O)(=O)N2CCCCCC2)cc1,0.8,9.0,7.8,-4.3,18.3,61.8*
N#CC1=C(N)Oc2c(ccc3ccccc23)C1c1ccc(Cl)cc1Cl (stereo unspecified),/,/,/,-4.9,/,/
COc1cc2c(cc1NC(=O)CN(C)Cc1nc3ccccc3c(=O)[nH]1)oc1ccccc12,1.6,-1.0,-5.6,-1.8,58.9*,1.2
CN(C)C1(c2cccs2)CS(=O)(=O)C1,/,/,/,102.5*,/,/
Cc1nnc(SCC(=O)N2CCN(S(=O)(=O)c3ccc(Cl)cc3)CC2)[nH]c1=O,1.6,4.0,19.5,5.0,-3.6,-4.8
Cc1noc2ncnc(Oc3ccc4ccccc4c3)c12,0.9,1.0,-7.7,/,31.1*,/
CCn1c(CCn2ccnc2C)n[nH]c1=S,0.9,-2.0,-4.5,2.0,37.9*,-11.8
CCN(CC)S(=O)(=O)c1ccc2[nH]cc(C(=O)NCCN3CCCCCC3)c(=O)c2c1,1.5,-1.0,-4.3,7.2,20.8,-5.5
CCOc1cc(/C=C2/SC(=S)N(C)C2=O)ccc1OS(=O)(=O)c1ccc(C)cc1,/,/,/,-7.2,/,/
Cc1ccc(/C(N)=N/OC(=O)c2cccc(F)c2)cc1,1,11.0,-2.5,10.2,43.5*,/
C(=C\c1ccccc1)/CSc1nnc(-c2ccncc2)n1-c1ccccc1,/,/,/,3.7,/,/
CCc1cccc(NC(=O)CN(c2ccc(OC)cc2)S(=O)(=O)c2c(C)n[nH]c2C)c1,2.4*,-15.0,5.4,3.0,-1.2,36.9
COc1ccc(CCNC(=O)c2ccccc2[N+](=O)[O-])cc1,/,/,/,-16.2,/,/
CCOC(=O)c1ccc(NC(=S)NC(NC(=O)c2ccccc2Cl)C(Cl)(Cl)Cl)cc1 (stereo unspecified),/,/,/,-0.9,/,/
CCOC1C(OCC)N(S(C)(=O)=O)CCN1S(C)(=O)=O (stereo unspecified),/,/,/,10.5,/,/
O=S(=O)(Nc1cccc2ccccc12)c1cc(Cl)ccc1Cl,/,/,/,-11.4,/,/
Cc1ccc(-c2csc(N/N=C/c3ccco3)n2)cc1,1.1,-7.0,-14.3,/,33.8*,/
O=C1C2C3C=CC(C3)C2C(=O)N1CN(Cc1ccccc1)CN1C(=O)C2C3C=CC(C3)C2C1=O (stereo unspecified),0.9,-1.0,-9.5,-4.4,36.6*,-15.0
Cn1c(CSc2ncn[nH]2)nc2ccccc21,2.8*,-3.0,-4.5,-7.0,8.3,2.6
SMILES,PLAP act,Ecoli WT expand,PostGolgi yeast,HePTP inhibitor,PostGolgi ctrl,tolC growth inh
CN(CC(=O)Nc1ccc(Cl)cc1)CC(=O)Nc1cc(Cl)ccc1C#N,2.5*,6.0,1.4,6.3,39.4*,18.0
CC(C)COC(=O)c1cc(-c2ccc(/C=N/n3cnnc3)o2)ccc1Cl,1.1,13.0,5.2,-9.1,36.1*,19.3
O=C1c2ccc([N+](=O)[O-])cc2C(=O)N1Cc1ccc(Cl)cc1Cl,/,/,/,-4.3,/,/
Cc1cc(OCC(=O)Nc2ccc3ccccc3c2)cc(C)c1Cl,/,/,/,4.6,/,/
Cc1cc2nc(CCN(C(=S)NCC(C)C)C3CCCC3)[nH]c2cc1C,2.4*,-3.0,-6.3,/,10.5,/
Cc1oc2c(c1C(=O)c1ccc(Cl)cc1)C(=O)C(=O)c1ccccc1-2,1.1,1.0,45.0*,/,58.4*,/
COC(=O)c1[nH]c2ccc(C)cc2c1NS(=O)(=O)c1ccc(F)c(C)c1,1,3.0,-8.0,-0.3,15.0,96.5*
Cc1ccccc1NC(=O)/C(=C/c1ccco1)c1ccccc1,0.8,1.0,-3.7,/,26.4,/
Cc1ccc(OCC(O)CN2CCN(Cc3ccc4c(c3)OCO4)CC2)c(C)c1 (stereo unspecified),1.5,-6.0,100.5*,1.7,29.9,9.0
O=C1NC(=O)N(c2ccc(Cl)cc2)C(=O)/C1=C/c1ccc(I)o1,/,/,/,96.1*,/,/
O=C(c1ccc(Br)o1)N1CCN(c2ccc3nnc(-c4ccccc4)n3n2)CC1,1.4,7.0,8.0,-9.3,9.7,27.9
O=C1C(=O)N(c2nncs2)C(c2ccc(F)cc2)/C1=C(\O)c1ccccc1 (stereo unspecified),/,/,/,10.1,/,/
Cc1ccc(O)c(-c2cc(-c3ccccc3C)[nH]n2)c1,1.6,14.0,-3.7,4.6,86.2*,100.0*
O=C1C=C(Nc2ccc(O)cc2)CC(c2ccccc2)C1 (stereo unspecified),/,/,/,-4.1,/,/
CCOC(=O)c1ccc(-c2ccc(/C=C3\Sc4ccccc4C3=O)o2)cc1,/,/,/,-24.0,/,/
CC1(C)CC(=O)C(C=NCC2CCN(C(=O)Nc3ccc(Cl)c(Cl)c3)CC2)=C(O)C1,0.9,-8.0,11.3,-2.2,38.0*,/
C=CCc1cccc2cc(C(=O)Nc3cccc(C(=O)O)c3)c(=O)oc12,/,/,/,90.0*,/,/
COc1ccccc1CNC(=O)COC(=O)c1n[nH]c2ccccc12,2.3*,9.0,-2.2,/,6.1,/
COC(=O)c1[nH]c2ccc(C)cc2c1NC(=O)CCN1CCN(Cc2ccc3c(c2)OCO3)CC1,1.1,3.0,-2.4,-3.4,-7.1,10.2
C=C(C)COc1ccc(-c2[nH]ncc2Oc2cccc(OC)c2)c(O)c1,1.5,13.0,16.1,3.4,30.4*,100.0*
Oc1ccccc1-c1cc(-c2ccccc2Cl)[nH]n1,0.9,4.0,-2.5,3.5,74.5*,100.0*
COc1ccccc1/C=N/N=C1/NC(=O)C(CC(=O)Nc2ccc(Cl)c(Cl)c2)S1 (stereo unspecified),/,/,/,-1.6,/,/
Cc1ccc(NC2=NCC(=O)N2c2ccc3c(c2)OCCO3)c(C)c1,/,-8.0,1.4,5.6,5.6,-17.5
O=c1[nH]c(=O)n(-c2ccccc2Cl)c(O)c1C=NCc1ccccc1F,/,/,/,-15.5,/,/
Cc1ccc(NC(=O)CN(c2ccc(C(C)C)cc2)S(=O)(=O)c2ccccc2)c(C)c1,/,/,/,-3.4,/,/
SMILES,PLAP act,Ecoli WT expand,PostGolgi yeast,HePTP inhibitor,PostGolgi ctrl,tolC growth inh
CCOc1c(Br)cc(/C=C2/C(=O)N(c3ccccc3)N=C2C)cc1OC,/,/,/,3.3,/,/
COC(=O)c1c(NC(=O)c2nc3nc(C)cc(C(F)F)n3n2)sc2c1CCC2,1.1,-14.0,10.3,/,34.4*,/
Cc1ccc(NC(=O)N2CCN(Cc3ccc4c(c3)OCO4)CC2)cc1,2*,9.0,-3.1,/,4.8,/
COc1ccc(OCC(=O)Nc2c(C)n(C)n(-c3ccccc3)c2=O)cc1,/,/,/,2.5,/,/
CCN(CC(=O)Nc1c(C(=O)OC)[nH]c2ccc(Cl)cc12)c1ccc2c(c1)OCO2,1.3,-14.0,19.3,2.8,56.6*,20.1
COc1cccc(OCCOc2ccccc2/C=C2/SC(=S)N(Cc3ccccc3)C2=O)c1,/,/,/,3.4,/,/
COc1ccc(CCNC(=O)C2CCN(Cc3nc(-c4cccc(Cl)c4)oc3C)CC2)cc1OC,2.2*,6.0,4.6,10.4,-4.9,11.6
O=C(N/N=C/c1ccco1)c1cc(-c2ccc(Cl)cc2)n[nH]1,/,/,/,8.7,/,/
N#Cc1nc(COc2ccc(Br)cc2)oc1NCCCn1ccnc1,2.2*,38.0,-1.4,5.1,11.9,96.9*
CCCCC(=O)NC1(C(F)(F)F)C(=O)N(CC(C)C)C2=C1C(=O)CC(C)(C)C2 (stereo unspecified),1,4.0,-4.4,/,31.0*,/

# Screens (PubChem BioAssay)
